Screening results: PubChem, several laboratories
Rows were chosen to be rich in hits. Some 2.7% of all compounds tested hit in one or more screens of this group.
MC4R antag cAMP – MC4R antagonists of cAMP signaling, primary screen, cell-based, TR-FRET, antagonist arm of biased-ligand search; MC4R-expressing cells, MTII-stimulated cAMP, LANCE TR-FRET; actives 0.48% (n = 360,000); inhibition, % at 6.5 µM; AID 540295, 2011;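 active = inhibition above its plate's cutoff, the mean of tested wells on that plate plus 3 SD, cut at about 29% in these data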
Target sequence (P32245 whole entry, looked up): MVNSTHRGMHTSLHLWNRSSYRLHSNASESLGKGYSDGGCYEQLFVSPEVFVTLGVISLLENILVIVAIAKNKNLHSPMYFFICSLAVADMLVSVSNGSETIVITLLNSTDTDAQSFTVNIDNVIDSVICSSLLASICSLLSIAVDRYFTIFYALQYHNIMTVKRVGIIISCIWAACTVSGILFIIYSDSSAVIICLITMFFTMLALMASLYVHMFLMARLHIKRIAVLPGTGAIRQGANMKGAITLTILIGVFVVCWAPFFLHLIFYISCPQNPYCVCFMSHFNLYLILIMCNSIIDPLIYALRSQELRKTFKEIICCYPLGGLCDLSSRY
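Assay system: human MC4R-expressing U2OS cells; reagent: Melanotan II stimulation of cells; dosing: 6.5 µM single dose; timing: compound 30 min, challenge 1 h, detection 1 h; signal: TR-FRET cAMP assay; replicates: one well per compound, no replicates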
NR1D1 modulator – modulators of Rev-erb alpha DNA binding, primary screen, biochemical, FITC-DNA, fluorescence polarization, uHTS. Nuclear receptor subfamily 1 group D member 1 (Homo sapiens), P20393. AID 1259318, 2017. activity, % at 10 µM. actives 0.79% (n = 370,000). Rev-erbα–FITC-DNA binding, 90 min;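 active = activity above about 14%, limit read from the data; passing the limit was not always enough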
MC4R ag barr – MC4R agonists recruiting beta-arrestin, primary screen, cell-based, luminescence, agonist arm of biased-ligand search. Melanocortin receptor 4 (Homo sapiens), P32245. U2OS MC4R beta-arrestin complementation; percent of melanotan II response, DMSO zero. activation, % at 8.9 µM. actives 0.98% (n = 360,000). AID 540308, 2011;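 active = activation above a per-plate cutoff, the mean activation of sample wells on that plate plus 3 SD, cut at about 8% in these data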
NR2E3 ag-1 – NR2E3 agonists in two-hybrid cells, primary screen, cell-based, luminescence, CHO-S, Gal4-NCOR/VP16-NR2E3 | actives 0.35% (n = 360,000) | Photoreceptor-specific nuclear receptor (Homo sapiens), Q9Y5X4 | inhibition of corepressor binding, % at 3.98 µM | luciferase | AID 602229, 2012;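 active = inhibition above the mean of all tested compounds plus 3 SD, cut at about 70% in these data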;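 note: higher means lower luciferase signal from less NR2E3 corepressor binding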
NR2E3 ag-2 – inhibitors of NR2E3-RetCOR corepressor binding, primary screen, NR2E3 agonist project, biochemical, TR-FRET, GST-NR2E3, biotin-RetCOR. AID 2300, 2010. 1536-well. actives 0.12% (n = 320,000). Photoreceptor-specific nuclear receptor (Homo sapiens), Q9Y5X4. inhibition of corepressor binding, % at 4.78 µM;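 active = percent inhibition above the cutoff of mean plus 3 SD of all tested compounds, set per screening campaign, cut at about 20% in these data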
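Material – GST-tagged NR2E3 plus biotinylated RetCOR corepressor · Quantity – NR2E3 fusion 1.35 nM · Times – 5 h incubation at 4 °C · Medium – pH 7.5 Tris-based buffer · Technique – TR-FRET, Eu(K)-anti-GST donor, streptavidin-D2 acceptor, ex 340, em 617/671 nm · Benchmarks – high control biotin, low control 0.6% DMSO · Format – 1536-well plates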
PG9 Ab binder – binders of HIV-1 gp120 antibody PG9, primary screen, biochemical, TR-FRET | actives 0.43% (n = 360,000) | TR-FRET gp120-PG9 antibody binding | inhibition, % at 6.7 µM | HIV-1 gp120 / PG9 antibody interaction | AID 624416, 2012; in the data active = inhibition above about 8.5%
NR1D1 mod conf – modulators of Rev-erb alpha DNA binding, confirmation, biochemical, FITC-DNA, fluorescence polarization, single point; shares compounds with NR1D1 modulator; 90 min; activation, % at 25 µM; actives 61% (n = 3,000); AID 1259319, 2017;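 active = activation at or above a set limit, or at least 3 SD above the negative control mean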
RORg counter – modulation of RORgamma DNA binding, dose response, counter-screen for Rev-erb alpha modulator project, biochemical, fluorescence polarization, FITC-DNA; shares compounds with NR1D1 modulator; purified RORgamma protein-FITC-DNA binding; IC50, µM; actives 8% (n = 910);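 active = Compounds whose fitted half-maximal concentration for disrupting protein-DNA binding is below 10 micromolar; the record names Rev-erb in its text, so the target is in doubt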
Hits are given with their value; - = inactive; . = not tested or not shown; ! = not confirmed by another sample.

SMILES	MC4R antag cAMP	NR1D1 modulator	MC4R ag barr	NR2E3 ag-1	NR2E3 ag-2	PG9 Ab binder	NR1D1 mod conf	others
Cc1sc2ncnc(SCC(=O)N3CCCC3=O)c2c1C	-	-	-	-	-	-	.
Cc1ccccc1/C=N/n1c(C2CCCCC2)n[nH]c1=S	-	-	-	-	-	-	.
O=S(=O)(c1ccc2nc(N3CCN(c4ccccc4)CC3)ccc2c1)N1CCCCC1	-	83	-	-	-	-	56	RORg counter=-
N#CC1(Nc2ccc(C(=O)O)cc2)CCCC1	-	-	-	-	.	-	.
CC(C)C(NC(=O)[C@H](Cc1ccc(O)cc1)NC(=O)OC(C)(C)C)P(=O)(O)OC(Cc1ccccc1)C(=O)O (some centres undefined)	.	-	.	.	.	.	.
COc1ccc(-c2noc(CNC(=O)c3ccc4c(c3)OCO4)n2)cc1	-	-	-	-	-	-	.
CC1CCN(Cc2c(C(=O)N/N=C/c3cccc(C(F)(F)F)c3)nnn2-c2nonc2N)CC1	-	-	-	-	-	-	.
O=C(O)CSc1c(-c2ccccc2)[nH]c2ccccc12	-	-	-	-	-	-	.
CN(C)S(=O)(=O)N1CCC(Oc2ccc(C(=O)NC3CCCCC3)cc2)CC1	-	-	-	-	-	-	.
COc1cc(C2C(C(=O)c3ccc(C)o3)=C(O)C(=O)N2c2cc(C)on2)cc(OC)c1OC (centres undefined)	-	-	-	-	-	-	.
N#Cc1ccc(-c2ccccc2)nc1SCC(=O)c1cccc(Cl)c1	-	38.5	-	-	-	-	18.0
Cc1cccc2c(C(=O)n3cccn3)cc(-c3ccccc3Cl)nc12	-	31	-	-	-	-	-
COc1ccc(CNC(=O)CS(=O)(=O)Cc2nc(-c3cccc(OC)c3)oc2C)cc1	-	24.7	-	-	-	-	22.4
C(=NOCCc1ccccc1)c1ccncc1	-	-	-	-	.	-	.
COc1ccc(-n2c(=S)[nH]c3cc(C(=O)NCCCN4CCOCC4)ccc3c2=O)c(OC)c1	-	-	-	-	-	-	.
CCOC(=O)c1c(C)nc2sc3c(=O)n(-c4ccc(OC)cc4)cnc3c2c1-c1ccc(OC)cc1	-	35.4	-	-	-	-	-
Fc1cccc(/C=N/NC(=S)Nc2ccccc2Cl)c1	-	-	-	-	-	-	.
N#CC(C#N)=C1C=C2C=C(N3CCOCC3)CCC2CC1 (centres undefined)	-	305	-	-	.	-	111	RORg counter=-
Brc1cccc(-c2nc3cccnc3nc2-c2cccc(Br)c2)c1	-	13.8	-	-	-	-	-
COc1cc(NC(=O)c2cc(S(=O)(=O)N3CCCCC3)ccc2N2CCOCC2)cc(OC)c1	-	22.3	-	-	-	-	-
CCOC(=O)N1CCC(NC(=O)c2cnn3c(C(F)(F)F)cc(-c4cccc(OC)c4)nc23)CC1	.	.	.	.	-	-	.
CCOC(=O)c1sc2nc(C)[nH]c(=S)c2c1C	-	61.5	-	-	.	-	19.5
CCN(CC(=O)Nc1c(F)cccc1F)C(=O)c1cc2ccccc2oc1=O	-	-	-	-	-	-	.
CCn1c(COc2ccccc2C)nc2ccccc21	-	-	-	-	-	-	.
CCCC1(c2ccccc2)NC(=O)N(CC(=O)Nc2sc(-c3ccccc3)cc2C(=O)OCC)C1=O (centres undefined)	-	56.3	-	-	-	-	50.3	RORg counter=-
SMILES	MC4R antag cAMP	NR1D1 modulator	MC4R ag barr	NR2E3 ag-1	NR2E3 ag-2	PG9 Ab binder	NR1D1 mod conf	others
COc1ccc(Cl)cc1NC(=O)c1ocnc1C	-	-	-	-	-	-	.
Cc1cc(C)c(C#N)c(SCCS(=O)(=O)Cc2ccccc2)n1	-	-	-	-	-	-	.
COC(=O)[C@]1(Cc2ccccc2)N[C@H](c2ccc(-c3cc(C(C)=O)cs3)cc2)[C@@H]2C(=O)N(C)C(=O)[C@@H]21	-	23.2	-	-	-	-	-
COc1cc(CNC(C)C23CC4CC(CC(C4)C2)C3)cc(OC)c1OC (centres undefined)	-	-	-	-	.	-	.
Cn1cc(/C=C/c2cc[n+](C)cc2)c2cc(Cl)ccc21	-	164.8	-	-	-	-	139.7	RORg counter=-
COc1ccc2noc3c2c1C(=O)c1ccccc1-3	-	21	-	-	-	-	-
COC(=O)C1=C(C)NC(C)=C(C(=O)OC)C1c1ccccn1	-	-	-	-	-	-	.
CC(C)Cn1c(N)c(C(=O)COC(=O)c2cc(C(F)(F)F)nc3c(C(F)(F)F)cccc23)c(=O)n(C)c1=O	.	46	.	.	-	-	21
Cc1ccccc1C(=O)N=c1ccn(-c2nc3ccccc3nc2NS(=O)(=O)c2ccc(F)cc2)cc1	-	35.3	-	-	-	-	91.8	RORg counter=-
COC(=O)[C@]1(Cc2ccccc2)N[C@H](c2ccc(-c3ccccc3)cc2)[C@@H]2C(=O)N(C)C(=O)[C@@H]21	-	-	-	-	-	-	.
C=CCSc1nc(-c2ccc3c(c2)OCO3)cc(C(F)(F)F)c1C#N	-	24.8	-	-	-	-	20.3
Cc1cc(C)c(NC(=O)COc2ccccc2C(=O)Nc2ccc3c(c2)oc2ccccc23)c(C)c1	-	32.4	-	-	-	-	37.0	RORg counter=-
Cc1cccn2c(=O)c3cc(C(=O)NC4CCS(=O)(=O)C4)n(Cc4ccccc4)c3nc12 (centres undefined)	-	43.6	-	-	-	-	-
CCC(C)(C)NC(=O)C(c1ccc(C)o1)N(Cc1cccs1)C(=O)Cn1nnc2ccccc21 (centres undefined)	-	-	-	-	-	-	.
CC(C)NS(=O)(=O)c1ccc(CCC(=O)O)cc1	-	-	-	-	-	-	.
CN(C)c1ccc(C=C2SC(=S)NC2=O)cc1	-	47.7	-	-	.	-	35.1	RORg counter=-
